The record followed here is ChEMBL document CHEMBL1126988, “Quinolone antibacterials containing the new 7-[3-(1-aminoethyl)-1- pyrrolidinyl] side chain: the effects of the 1-aminoethyl moiety and its stereochemical configurations on potency and in vivo efficacy” (J Med Chem, 1993).

Values after ≈ are worked out from the molar mass of the structure shown. Some results are limits rather than exact numbers.

Assay [1] relates to Escherichia coli. In words: Antibacterial activity in vitro against Escherichia coli Vogel. Format: functional. Summed up: (§1)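 Standard microtitration broth assay against a panel of 10 Gram-positive and Gram-negative organisms. MIC read in µg/mL and averaged over multiple experiments.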
The test system of assay [2] is Escherichia coli. In words: Antibacterial activity against Escherichia coli Vogel after oral administration in mouse. Format: functional. The conditions noted are these: Escherichia coli, po; read-out: PD50.
The test system of assay [3] is Escherichia coli. Put plainly: Antibacterial activity against Escherichia coli Vogel after subcutaneous administration in mouse. Format: functional. To be noted: Escherichia coli, sc; read-out: PD50.
A further assay concerns Enterobacter cloacae. In words: Minimum inhibitory concentration in vitro against Enterobacter cloacae MA 2646. Format: functional.
Another assay has as its system Enterococcus faecalis. In words: Minimum inhibitory concentration was evaluated in vitro against Enterococcus faecalis MGH-2. In kind it is functional. The essentials: as §1
For another assay, the system named is Klebsiella pneumoniae. In words: Minimum inhibitory concentration was evaluated in vitro against Klebsiella pneumoniae MGH2. In kind it is functional. Summed up: as §1
Another assay is filed under the species Mus musculus. Put plainly: Compounds were evaluated for phototoxicity no-effect dose in mouse. In kind it is functional. The essentials:
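Depilated female CD-1 mice, five per dose plus controls. Animals are dosed orally and then exposed daily to UV-A (320–400 nm) for 3 h, for up to 4 days or until a definite positive response. Redness or erythema relative to controls, read 24 h after irradiation, counts as positive. Reported as the highest dose with no effect (mg/kg).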

Another assay deals with Providencia rettgeri. In words: Minimum inhibitory concentration was evaluated in vitro against Providencia rettgeri M1771. In kind it is functional. Summed up:
as §1

For another assay, the system named is Pseudomonas aeruginosa. Put plainly: Minimum inhibitory concentration was evaluated in vitro against Pseudomonas aeruginosa UI-18. Format: functional. Summed up: as §1
Assay [4] deals with Staphylococcus aureus. Put plainly: Minimum inhibitory concentration was evaluated in vitro against Staphylococcus aureus H 228. In kind it is functional. Summed up:
as §1

The subject of assay [5] is Staphylococcus aureus. Put plainly: Minimum inhibitory concentration was evaluated in vitro against Staphylococcus aureus UC 76. Format: functional. The essentials: as §1
The next assay has as its system Streptococcus pneumoniae. In words: Minimum inhibitory concentration was evaluated in vitro against Streptococcus pneumoniae SV-1. In kind it is functional. Summed up:
as §1

The subject of assay [6] is Streptococcus pyogenes. Put plainly: Antibacterial activity measured as mouse protection against Streptococcus pyogenes C 203 after subcutaneous administration. Format: functional. To be noted: for ED50: Streptococcus pyogenes, C 203, sc, read-out: PD50.
Assay [7] is described as follows: Clonogenic cytotoxicity against hamster V-79 cells. Format: functional, Cricetulus griseus, V79. Summed up:
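Chinese hamster V-79 cells grown overnight, then drug-treated for 3 h at 37 °C. Medium is replaced with fresh medium and cells are incubated 5 days to allow colony formation. IC50 (µg/mL) is the concentration inhibiting colony formation by 50% relative to control.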

For assay [8], the system named is Streptococcus pyogenes. In words: Compounds were evaluated in vivo for antibacterial activity for mouse protection against Streptococcus pyogenes C 203 after oral administration. In kind it is functional. The conditions noted are these: for ED50: Streptococcus pyogenes, C 203, po, read-out: PD50.
Assay [9] relates to Streptococcus pyogenes. Put plainly: Minimum inhibitory concentration was evaluated in vitro against Streptococcus pyogenes C 203. In kind it is functional. Summed up:
as §1

Where [10] appears, read: Escherichia coli, read-out: MIC.
[11] abbreviates: Enterobacter cloacae, read-out: MIC.
Setting [12] is: Enterococcus faecalis, read-out: MIC.
[13] abbreviates: Klebsiella pneumoniae, read-out: MIC.
Setting [14] is: Providencia rettgeri, read-out: MIC.
The mark [15] stands for this setting: Pseudomonas aeruginosa, read-out: MIC.
Setting [16] is: Staphylococcus aureus, read-out: MIC.
Setting [17] is: Streptococcus pneumoniae, read-out: MIC.
[18] abbreviates: Streptococcus pyogenes, read-out: MIC.

The MIC is the lowest concentration found to suppress growth.

On to `COc1c(N2CCC(N)C2)c(F)cc2c(=O)c(C(=O)O)cn(C3CC3)c12` (centres undefined), for which the minimum inhibitory concentration (MIC) worked out at 0.025 µg/mL (≈ 0.0692 µM) with Escherichia coli [1] (setting [10]); 0.025 µg/mL (≈ 0.0692 µM) in the assay on Enterobacter cloacae (setting [11]); 0.05 µg/mL (≈ 0.138 µM) in the assay on Enterococcus faecalis (setting [12]); 0.05 µg/mL (≈ 0.138 µM) with Klebsiella pneumoniae (setting [13]); 0.1 µg/mL (≈ 0.277 µM) in the assay on Providencia rettgeri (setting [14]); 0.2 µg/mL (≈ 0.553 µM) in the assay on Pseudomonas aeruginosa (setting [15]). The MIC is 0.05 µg/mL (≈ 0.138 µM) in the assay with Staphylococcus aureus [4] (setting [16]), 0.013 µg/mL (≈ 0.036 µM) in the assay on Staphylococcus aureus [5] (setting [16]), 0.025 µg/mL (≈ 0.0692 µM) in the assay with Streptococcus pneumoniae (setting [17]) and 0.025 µg/mL (≈ 0.0692 µM) in the assay on Streptococcus pyogenes [9] (setting [18]). Moreover, the ED50 in the assay on Escherichia coli [2] came out at 3 mg/kg; in the assay with Escherichia coli [3], 0.4 mg/kg; in the assay with Streptococcus pyogenes [6], 3 mg/kg; with Streptococcus pyogenes [8], 10 mg/kg. The compound further yielded a Dose in the assay filed under Mus musculus greater than 100 mg/kg. Further, the Cytotoxicity in [7] amounted to 45 µg/mL.

For `CCNC[C@@H]1CCN(c2c(F)cc3c(=O)c(C(=O)O)cn(CC)c3c2F)C1`, the MIC with Escherichia coli [1] (setting [10]) was 0.1 µg/mL (≈ 0.264 µM); in the assay on Enterobacter cloacae (setting [11]) it was 0.2 µg/mL (≈ 0.527 µM); in the assay with Enterococcus faecalis (setting [12]) it was 0.1 µg/mL (≈ 0.264 µM); in the assay with Klebsiella pneumoniae (setting [13]) it was 0.1 µg/mL (≈ 0.264 µM); in the assay with Providencia rettgeri (setting [14]), 0.2 µg/mL (≈ 0.527 µM); in the assay on Pseudomonas aeruginosa (setting [15]), 1.6 µg/mL (≈ 4.22 µM). The MIC in the assay on Staphylococcus aureus [4] (setting [16]) stood at 0.05 µg/mL (≈ 0.132 µM); in the assay with Staphylococcus aureus [5] (setting [16]), 0.05 µg/mL (≈ 0.132 µM); with Streptococcus pneumoniae (setting [17]), 0.1 µg/mL (≈ 0.264 µM); in the assay with Streptococcus pyogenes [9] (setting [18]), 0.1 µg/mL (≈ 0.264 µM). Moreover, the ED50 in the assay with Escherichia coli [2] amounted to 10 mg/kg; in the assay on Escherichia coli [3], 3 mg/kg; in the assay on Streptococcus pyogenes [6], 4 mg/kg; in the assay on Streptococcus pyogenes [8], 10 mg/kg. Also, the Dose in the assay filed under Mus musculus stood at 1.5 mg/kg. The compound further returned a Cytotoxicity in [7] of 190 µg/mL.

With `CCN[C@H](C)[C@@H]1CCN(c2nc3c(cc2F)c(=O)c(C(=O)O)cn3C2CC2)C1`, the minimum inhibitory concentration (MIC) in the assay on Escherichia coli [1] (setting [10]) was found to be 0.1 µg/mL (≈ 0.257 µM); in the assay on Enterobacter cloacae (setting [11]), 0.4 µg/mL (≈ 1.03 µM); in the assay on Enterococcus faecalis (setting [12]) it was 0.05 µg/mL (≈ 0.129 µM); in the assay on Klebsiella pneumoniae (setting [13]) it was 0.2 µg/mL (≈ 0.515 µM); in the assay with Providencia rettgeri (setting [14]), 1.6 µg/mL (≈ 4.12 µM); in the assay on Pseudomonas aeruginosa (setting [15]), 1.6 µg/mL (≈ 4.12 µM). Further, the minimum inhibitory concentration (MIC) with Staphylococcus aureus [4] (setting [16]) came to 0.05 µg/mL (≈ 0.129 µM); in the assay on Staphylococcus aureus [5] (setting [16]) it was 0.025 µg/mL (≈ 0.0644 µM); in the assay on Streptococcus pneumoniae (setting [17]) it was 0.025 µg/mL (≈ 0.0644 µM); in the assay on Streptococcus pyogenes [9] (setting [18]) it was 0.05 µg/mL (≈ 0.129 µM). Also, the ED50 in the assay on Escherichia coli [2] was 7 mg/kg; in the assay on Escherichia coli [3], 6 mg/kg; in the assay with Streptococcus pyogenes [6], 4 mg/kg; in the assay on Streptococcus pyogenes [8] it was 6 mg/kg. The Cytotoxicity in assay [7] stood at 87 µg/mL.

With `CCN[C@H](C)[C@@H]1CCN(c2c(F)c(N)c3c(=O)c(C(=O)O)cn(C4CC4)c3c2F)C1`, the minimum inhibitory concentration (MIC) was found to be 0.05 µg/mL (≈ 0.119 µM) with Escherichia coli [1] (setting [10]); 0.1 µg/mL (≈ 0.238 µM) in the assay with Enterobacter cloacae (setting [11]); 0.025 µg/mL (≈ 0.0595 µM) with Enterococcus faecalis (setting [12]); 0.1 µg/mL (≈ 0.238 µM) with Klebsiella pneumoniae (setting [13]); 0.2 µg/mL (≈ 0.476 µM) in the assay with Providencia rettgeri (setting [14]); 1.6 µg/mL (≈ 3.81 µM) in the assay on Pseudomonas aeruginosa (setting [15]). In addition, the minimal inhibitory concentration (MIC) in the assay with Staphylococcus aureus [4] (setting [16]) came out at 0.006 µg/mL (≈ 0.0143 µM); in the assay on Staphylococcus aureus [5] (setting [16]), 0.003 µg/mL (≈ 0.00714 µM); with Streptococcus pneumoniae (setting [17]), 0.003 µg/mL (≈ 0.00714 µM); in the assay with Streptococcus pyogenes [9] (setting [18]), 0.003 µg/mL (≈ 0.00714 µM). For the same compound, the ED50 with Streptococcus pyogenes [6] came out at 0.5 mg/kg; in the assay with Streptococcus pyogenes [8], 1 mg/kg. This compound yielded a Cytotoxicity in assay [7] of 15 µg/mL.

With `CCN[C@H](C)[C@H]1CCN(c2c(F)c(N)c3c(=O)c(C(=O)O)cn(C4CC4)c3c2F)C1` (racemic), the MIC turned out to be 0.025 µg/mL (≈ 0.0595 µM) in the assay with Escherichia coli [1] (setting [10]); 0.025 µg/mL (≈ 0.0595 µM) in the assay with Enterobacter cloacae (setting [11]); 0.013 µg/mL (≈ 0.0309 µM) with Enterococcus faecalis (setting [12]); 0.05 µg/mL (≈ 0.119 µM) in the assay with Klebsiella pneumoniae (setting [13]); 0.1 µg/mL (≈ 0.238 µM) in the assay on Providencia rettgeri (setting [14]); 0.8 µg/mL (≈ 1.9 µM) with Pseudomonas aeruginosa (setting [15]). The MIC in the assay on Staphylococcus aureus [4] (setting [16]), with Staphylococcus aureus [5] (setting [16]), in the assay with Streptococcus pneumoniae (setting [17]) and in the assay with Streptococcus pyogenes [9] (setting [18]) was 0.003 µg/mL (≈ 0.00714 µM) in each case. Further, the ED50 with Escherichia coli [2] stood at 2 mg/kg; in the assay with Escherichia coli [3], 1 mg/kg; in the assay on Streptococcus pyogenes [6], 0.3 mg/kg; in the assay with Streptococcus pyogenes [8], 0.3 mg/kg. Also, the Cytotoxicity in [7] is 42 µg/mL.

For `CC(N)C1CCN(c2c(F)cc3c(=O)c(C(=O)O)cn(C4CC4)c3c2C(F)(F)F)C1` (racemic), the MIC against Escherichia coli [1] came to 0.2 µg/mL (≈ 0.468 µM); against Enterobacter cloacae it was 0.2 µg/mL (≈ 0.468 µM); against Enterococcus faecalis, 0.025 µg/mL (≈ 0.0585 µM); against Klebsiella pneumoniae it was 0.2 µg/mL (≈ 0.468 µM); in the assay on Providencia rettgeri it was 0.4 µg/mL (≈ 0.936 µM); in the assay on Pseudomonas aeruginosa, 1.6 µg/mL (≈ 3.74 µM). The MIC in the assay with Staphylococcus aureus [4] was found to be 0.013 µg/mL (≈ 0.0304 µM); in the assay with Staphylococcus aureus [5], 0.006 µg/mL (≈ 0.014 µM); with Streptococcus pneumoniae, 0.006 µg/mL (≈ 0.014 µM); in the assay on Streptococcus pyogenes [9], 0.006 µg/mL (≈ 0.014 µM). The Dose in the assay listed under Mus musculus was greater than 100 mg/kg. Besides, the PD50 in the assay on Streptococcus pyogenes [6] is 0.3 mg/kg; in the assay with Streptococcus pyogenes [8], 0.7 mg/kg. The compound also gave a Cytotoxicity in [7] of 19 µg/mL.
